From ChEMBL document CHEMBL3526134, “Molecular mechanism of altered ezetimibe disposition in nonalcoholic steatohepatitis” (Drug Metab Dispos, 2012)
Active and inactive are the calls of the source. No cut-off for these calls is given here.

Legend:
[1] = Drug level in methionine and choline deficient fed Sprague-Dawley rat urine treated with ezetimibe at 10 mg/kg, iv after 120 mins by LC-MS/MS method; format: ADME, organism-based; set-up: dose 10 mg/kg, route intravenous; conditions: in vivo, 2 h
Procedure, shortened: (§1)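 After 8 weeks MCD diet, male SD rats under urethane received EZE 10 mg/kg i.v. through femoral vein cannula (ethanol/propylene glycol/PEG 400/water vehicle; n=3-5). Terminal urine taken by bladder puncture at 120 min; EZE and β-glucuronidase-hydrolysed total EZE measured by LC-MS/MS; glucuronide by difference.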

[2] = Drug level in methionine and choline deficient fed Sprague-Dawley rat bile treated with ezetimibe at 10 mg/kg, iv after 30 to 90 mins by LC-MS/MS method; format: ADME, organism-based; set-up: dose 10 mg/kg, route intravenous; conditions: in vivo
Procedure, shortened: (§2)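 Male SD rats (200-250 g) on MCD diet 8 weeks, urethane-anesthetized (1.2 g/kg i.p.), femoral vein/artery and bile duct cannulated, core temperature maintained. EZE 10 mg/kg i.v. via femoral vein in 10% ethanol/40% propylene glycol/30% PEG 400/20% water (n=3-5). Bile collected at 15-min intervals over 120 min; total EZE after β-glucuronidase (50°C, 60 min) and EZE by LC-MS/MS; glucuronide = total minus parent.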

Plasma [3] = assay: Drug metabolism in methionine and choline deficient fed Sprague-Dawley rat plasma assessed as ezetimibe glucuronide formation at 10 mg/kg, iv after 40 mins by LC-MS/MS method; format: ADME, organism-based; set-up: dose 10 mg/kg, route intravenous; conditions: in vivo
Procedure, shortened: (§3)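 MCD-diet (8 weeks) male SD rats under urethane, femoral artery/vein and bile duct cannulated; EZE 10 mg/kg i.v. bolus via femoral vein in ethanol/propylene glycol/PEG 400/water vehicle (n=3-5). Arterial plasma sampled from 2 to 120 min; 25 µL plasma analysed by LC-MS/MS with and without β-glucuronidase pre-hydrolysis; glucuronide calculated by difference. Mean ± SEM.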

[4] = Drug metabolism in methionine and choline deficient fed Sprague-Dawley rat urine assessed as ezetimibe glucuronide formation at 10 mg/kg, po after 120 mins by LC-MS/MS method; format: ADME, organism-based; set-up: dose 10 mg/kg, route oral; conditions: in vivo, 2 h
Procedure, shortened: (§4)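 MCD-fed (8 weeks) male SD rats, urethane-anesthetized and cannulated, dosed EZE 10 mg/kg by gavage in 0.25% carboxymethylcellulose (n=3-5). Urine collected by bladder puncture 120 min post-dose; parent and total EZE (after β-glucuronidase, 50°C, 60 min) by LC-MS/MS, glucuronide calculated as their difference.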

Plasma [5] = assay: Drug level in methionine and choline deficient fed Sprague-Dawley rat plasma at 10 mg/kg, iv after 40 mins by LC-MS/MS method; format: ADME, organism-based; set-up: dose 10 mg/kg, route intravenous; conditions: in vivo; procedure, shortened: as §3
Plasma [6] = assay: Drug metabolism in methionine and choline deficient fed Sprague-Dawley rat plasma assessed as ezetimibe glucuronide formation at 10 mg/kg, po after 40 mins by LC-MS/MS method; format: ADME, organism-based; set-up: dose 10 mg/kg, route oral; conditions: in vivo
Procedure, shortened: (§5)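 Cannulated, urethane-anesthetized male SD rats after 8 weeks MCD diet given EZE 10 mg/kg orally in 0.25% carboxymethylcellulose (n=3-5). Plasma collected from 2 to 120 min post-dose; total EZE (after β-glucuronidase, 50°C 60 min) and parent EZE quantified by LC-MS/MS; glucuronide = total minus parent. Mean ± SEM.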

[7] = Drug level in methionine and choline deficient fed Sprague-Dawley rat urine at 10 mg/kg, iv after 120 mins by LC-MS/MS method; format: ADME, organism-based; set-up: dose 10 mg/kg, route intravenous; conditions: in vivo, 2 h; procedure, shortened: as §1
[8] = Drug level in methionine and choline deficient fed Sprague-Dawley rat urine at 10 mg/kg, po after 120 mins by LC-MS/MS method; format: ADME, organism-based; set-up: dose 10 mg/kg, route oral; conditions: in vivo, 2 h; procedure, shortened: as §4
Plasma [9] = assay: Drug level in methionine and choline deficient fed Sprague-Dawley rat plasma at 10 mg/kg, po after 40 mins by LC-MS/MS method; format: ADME, organism-based; set-up: dose 10 mg/kg, route oral; conditions: in vivo; procedure, shortened: as §5
Plasma [10] = assay: Drug metabolism in methionine and choline deficient fed Sprague-Dawley rat plasma assessed as ezetimibe glucuronide formation at 10 mg/kg, po after 120 mins by LC-MS/MS method; format: ADME, organism-based; set-up: dose 10 mg/kg, route oral; conditions: in vivo, 2 h; procedure, shortened: as §5
[11] = Drug level in methionine and choline deficient fed Sprague-Dawley rat bile at 10 mg/kg, po after 120 mins by LC-MS/MS method; format: ADME, organism-based; set-up: dose 10 mg/kg, route oral; conditions: in vivo, 2 h
Procedure, shortened: (§6)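 Male SD rats (200-250 g) fed MCD diet 8 weeks, urethane-anesthetized with femoral and bile duct cannulae. EZE 10 mg/kg by oral gavage in 0.25% carboxymethylcellulose (n=3-5). Bile taken at 15-min intervals to 120 min; samples ±β-glucuronidase hydrolysis (50°C, 60 min), hydroxychalcone internal standard, LC-MS/MS on C18 gradient; glucuronide derived as total minus unconjugated EZE.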

Rattus norvegicus [12] = assay: Effect on total bile acid levels in Sprague-Dawley rat nonalcoholic steatohepatitis model at 10 mg/kg, po after 120 mins by spectrophotometry; format: functional, organism-based; set-up: dose 10 mg/kg
[13] = Drug level in methionine and choline deficient fed Sprague-Dawley rat bile at 10 mg/kg, iv after 30 to 90 mins by LC-MS/MS method; format: ADME, organism-based; set-up: dose 10 mg/kg, route intravenous; conditions: in vivo; procedure, shortened: as §2
[14] = Drug metabolism in methionine and choline deficient fed Sprague-Dawley rat urine assessed as ezetimibe glucuronide formation at 10 mg/kg, iv after 120 mins by LC-MS/MS method; format: ADME, organism-based; set-up: dose 10 mg/kg, route intravenous; conditions: in vivo, 2 h; procedure, shortened: as §1
Plasma [15] = assay: Drug metabolism in methionine and choline deficient fed Sprague-Dawley rat plasma assessed as ezetimibe glucuronide formation at 10 mg/kg, iv after 120 mins by LC-MS/MS method; format: ADME, organism-based; set-up: dose 10 mg/kg, route intravenous; conditions: in vivo, 2 h; procedure, shortened: as §3
Rattus norvegicus [16] = assay: Effect on total bile acid levels in Sprague-Dawley rat nonalcoholic steatohepatitis model at 10 mg/kg, iv after 120 mins by spectrophotometry; format: functional, organism-based; set-up: dose 10 mg/kg
Plasma [17] = assay: Drug level in methionine and choline deficient fed Sprague-Dawley rat plasma at 10 mg/kg, iv after 120 mins by LC-MS/MS method; format: ADME, organism-based; set-up: dose 10 mg/kg, route intravenous; conditions: in vivo, 2 h; procedure, shortened: as §3
Plasma [18] = assay: Drug level in methionine and choline deficient fed Sprague-Dawley rat plasma at 10 mg/kg, po after 120 mins by LC-MS/MS method; format: ADME, organism-based; set-up: dose 10 mg/kg, route oral; conditions: in vivo, 2 h; procedure, shortened: as §5
[19] = Drug metabolism in methionine and choline deficient fed Sprague-Dawley rat bile assessed as ezetimibe glucuronide formation at 10 mg/kg, iv after 30 to 90 mins by LC-MS/MS method; format: ADME, organism-based; set-up: dose 10 mg/kg, route intravenous; conditions: in vivo; procedure, shortened: as §2
[20] = Drug metabolism in methionine and choline deficient fed Sprague-Dawley rat bile assessed as ezetimibe glucuronide formation at 10 mg/kg, po after 120 mins by LC-MS/MS method; format: ADME, organism-based; set-up: dose 10 mg/kg, route oral; conditions: in vivo, 2 h; procedure, shortened: as §6

Drug metabolism [1] | Drug metabolism [2] | Drug metabolism (Plasma [3]) | Drug metabolism [4] | Drug uptake (Plasma [5]) | Drug metabolism (Plasma [6]) | Drug uptake [7] | Drug uptake [8] | Drug uptake (Plasma [9]) | Drug metabolism (Plasma [10]) | Drug uptake [11] | Drug uptake [13] | Drug metabolism [14] | Drug metabolism (Plasma [15]) | Drug uptake (Plasma [17]) | Drug uptake (Plasma [18]) | Drug metabolism [19] | Drug metabolism [20] | Compound | Activity (Rattus norvegicus [12]) | Activity (Rattus norvegicus [16])
metabolite_detected | metabolite_not_detected |  |  |  |  |  |  |  |  |  |  |  |  |  |  |  |  | O=C(O)[C@H]1O[C@@H](Oc2ccc([C@@H]3[C@@H](CC[C@H](O)c4ccc(F)cc4)C(=O)N3c3ccc(F)cc3)cc2)[C@H](O)[C@@H](O)[C@@H]1O |  | 
 |  | metabolite_detected | metabolite_detected | Active | metabolite_detected | Active | Active | Active | metabolite_detected | Active | Not Active | metabolite_detected | metabolite_detected | Active | Active | metabolite_not_detected | metabolite_detected | O=C1[C@H](CC[C@H](O)c2ccc(F)cc2)[C@@H](c2ccc(O)cc2)N1c1ccc(F)cc1 [EZETIMIBE] | inactive | inactive
